Only some compounds are listed: those with a hit (about 4.1% of all), similar ones and a draw of the others.
DTT redox prof: compounds producing H2O2 with reducing agent – biochemical, NIH compound library profiling, artefact control for MLSCN library redox annotation, primary screen | DTT-dependent redox cycling H2O2, phenol red/HRP absorbance; 100% = 100 µM peroxide control, 0% = buffer | activation, % at 10 µM | 200,000 tested, 0.03% active | AID 878, 2007;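 active = activation of at least 50% relative to the plate's high and low controls in the primary single-dose screen; inactive = activation below 50%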;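 note: compound incubated with DTT at 0.8 mM final as the reducing agent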
KCC2 mod: KCC2 cotransporter modulators, thallium flux, primary screen, cell-based, HEK293 KCC2, FluoZin-2 fluorescence, MLSMR | 190,000 tested, 2.2% active | B-score of Tl+ flux slope (higher = more flux/activation; lower = inhibition) at 10 µM | Solute carrier family 12 member 5 (Homo sapiens), Q9H2X9 | AID 1456, 2008 | KCC2 cells, thallium flux FluoZin-2 fluorescence;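 active = thallium flux slope and its plate-corrected score both differing from the plate sample mean at a set confidence after two filtering rounds, in either direction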;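 note: slope of fluorescence scaled to starting intensity during 10 to 20 s after thallium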
Autophagy mod: autophagy modulators in MEF cells, primary screen, imaging, high-content, MEF GFP-LC3; MEF GFP-LC3 puncta imaging; test concentration mostly 10 µM; calls only at 10 µM (by protocol); 190,000 tested, 0.98% active; AID 463193, 2010;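 active = percentage of spot-positive cells more than 3 SD above its plate mean, without a fluorescence outlier flag or 80% toxicity; inconclusive = no clear call, values can overlap the other calls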;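 note: spot-positive cell cutoff set from DMSO-treated cells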
Dynein cargo inh: inhibitors of GR-EGFP nuclear translocation, primary screen, dynein cargo transport inhibitor project, imaging, high-content, 3617.4 mouse cells | test concentration mostly 20 µM; stimulated with dexamethasone, 1 µM; active compounds read low | z-score, hits read low | 220,000 tested, 0.47% active | AID 1381, 2008;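 active = plate z-score of nuclear minus cytoplasmic receptor signal below a set negative limit, without overly bright fluorescence or cell loss, cut at about -3.5 in these data, passing the limit was not always enough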;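 note: z-score of nuclear minus cytoplasmic ring GR-EGFP intensity difference per well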
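Schedule: 48 h induction, then 1 h compound, then 30 min agonist, 37 °C. Buffer or medium: tetracycline-free induction medium containing charcoal-stripped FBS. Reagent: 1.0 µM final dexamethasone stimulus. Evaluation: nuclear versus cytoplasmic GR-EGFP signal, averaged per well. Signal: high-content fluorescence imaging after fixation.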
ROMK mod: ROMK potassium channel modulators, primary screen, cell-based, thallium flux, MLSMR library; ATP-sensitive inward rectifier potassium channel 1 (Homo sapiens), P48048; AID 1918, 2009; B-score at 10 µM; 130,000 tested, 2% active; Tet-inducible ROMK, thallium flux fluorescence; actives lie on both sides;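 active = signal ratio slope over the read window, or its plate-corrected B-score, at least 3 SD from the plate mean, either direction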;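 note: B-score of the F/F0 ratio slope over 7 to 12 s after thallium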
ROMK hit retest: ROMK channel modulator hit retest, confirmation, cell-based, thallium flux, duplicate, resupplied hits | fluorescence ratio; active compounds read low | shares compounds with ROMK mod | 3,000 tested, 54% active | AID 1917, 2009 | normalized thallium flux (F/F0 slope) at 10 µM;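 active = Flux at 10 µM at least 3 SD below or above vehicle control mean in one or both replicates; inconclusive = no clear call, values can overlap the other calls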
Starred values were filed as active, the others as inactive; i = inactive; u = inconclusive; x = not tested or not shown.

SMILES | DTT redox prof | KCC2 mod | Autophagy mod | Dynein cargo inh | ROMK mod | ROMK hit retest
COc1ccccc1NC(=O)CN1C(=O)C(C)SC(C)C1=O (stereo unspecified) | 0.3 | -0.413 | i | 1.08 | x | x
CCC(=O)Oc1ccc2c(c1)O/C(=C\c1ccco1)C2=O | x | i | x | 0.276 | -7.38* | 0.0505*
COC(=O)c1ccc(NC(=O)C2CC(=O)OC2c2ccccc2)cc1 (stereo unspecified) | x | 1.32 | x | -0.398 | x | 0.0721
CCOC(=O)C1(Cc2ccccc2)CCN(Cc2cn[nH]c2-c2ccccc2)CC1 | 0.0 | -0.0262 | i | 1.34 | -2.5* | 0.056*
CCCCn1c(=N)n(CC(O)COc2ccc(C)cc2)c2ccccc21 (stereo unspecified) | 0.0 | 0.0799 | i | 1.07 | -7.01* | 0.0484*
COc1ccc(C(=O)Cn2nnc(-c3ccccc3NC(=O)C(F)(F)F)n2)cc1 | 0.2 | -0.0834 | i | -0.349 | 1.99* | 0.0734
COC(=O)/C=c1/s/c(=C(/C#N)C(=O)N2CCCCC2)n(-c2ccccc2)c1=O | 0.6 | -0.0168 | i | -0.285 | -3.2* | 0.0566*
N#CC(c1nc2ccccc2nc1N1CCCC1)S(=O)(=O)c1ccccc1 (stereo unspecified) | -0.1 | x | i | 0.321 | -1.36 | x
COc1cc(/C=C(/Sc2nnc(-c3ccc(F)cc3)o2)C(=O)O)ccc1OC(F)F | 0.5 | -0.763 | i | 0.216 | -11* | 0.0769
CCOC(=O)c1c(C)[nH]c(N=Nc2ccc(OC)cc2)c1C | x | 1 | x | 0.793 | x | x
O=C(COc1ccc(Br)cc1CNC1CCCCC1)NCCc1ccccc1 | -1.3 | -1.58 | i | 0.0713 | -5.22* | 0.0485*
O=C(/C=C\c1ccco1)Oc1cccc2cccnc12 | -0.8 | -0.725 | i | 1.85 | -21.9* | 0.0857
CCOc1cccc(/C=C2\NC(=S)N(c3ccccc3)C2=O)c1O | x | -2.37 | x | 0.142 | x | 0.0582*
CCOc1ccc(NC(=S)NCC(c2cccnc2)N2CCOCC2)cc1 (stereo unspecified) | 0.5 | 1.12 | i | 0.297 | -0.252 | x
COc1ccc(-c2nc(CN3CCN(c4ncnc5ccccc45)CC3)c(C)o2)c(OC)c1 | 0.0 | -2.76 | i | -0.632 | -2.65* | 0.0653*
COc1cccc(CC(NC(C)=O)C(=O)NC2CCN(S(=O)(=O)c3ccc(C)cc3)CC2)c1OC (stereo unspecified) | -0.3 | 0.147 | i | -0.995 | 1.91 | x
COc1ccc(C2CC(c3ccc(F)cc3)n3nc(NC(=O)c4ccco4)nc3N2)cc1 (stereo unspecified) | x | -0.422 | x | -0.254 | x | x
O=C(COC(=O)c1nc(-c2ccccc2)n(-c2cccc(C(F)(F)F)c2)n1)NCc1cccs1 | 0.1 | -0.76 | i | -0.0927 | x | x
Cc1ccc(S(=O)(=O)N(C)C)cc1NC(=O)CN1C(=O)NC2(CCCc3ccccc32)C1=O (stereo unspecified) | 0.1 | 1.73 | i | 0.0736 | 0.562 | x
CCOC(=O)c1c2ccc(OCC(=O)NN)cc2n2ccccc12 | -1.1 | -3.67 | i | -1.23 | -2.8* | 0.0549*
Cc1ccc(C(=O)N2CCN(S(=O)(=O)c3ccccc3)CC2)cc1 | -0.2 | -0.182 | i | 1.16 | 2.75* | u
CCN(CC(=O)Nc1c(F)cccc1F)C(=O)CCc1ccc(OC)cc1 | -2.8 | 0.785 | i | 1.26 | 0.268 | x
C/C(=N\NC(N)=O)c1ccc(Cl)s1 | x | -0.863 | x | -0.627 | x | x
Cc1ccc(SCc2cn3c(C)cc(C)nc3n2)cc1 | x | 0.306 | x | 0.388 | x | x
Cc1ccc(NC(=O)c2snc3ccc(Cl)cc23)cc1C | -0.1 | -0.806 | i | 0.0196 | 0.113 | x
O=C(c1ccc2c3c(cccc13)CC2)C1CCCN(Cc2ccccn2)C1 (stereo unspecified) | -0.6 | -0.98 | i | -0.727 | -0.421 | x
O=C(c1ccc2c(c1)N(Cc1ccccc1)C(=O)c1ccccc1S2)N1CCCC1 | 2.6 | -1.95 | i | -0.461 | x | 0.0605*
Cc1ccc(-n2c3nc(=O)[nH]c(=O)c-3cc3cc([N+](=O)[O-])ccc32)cc1 | -0.4 | -2.14 | i | -2.02 | -6.58* | 0.0383*
